Results from different studies.
Each line is one published result; the experiments were not run side by side.
Target: Carbonic anhydrase 12 (CA12, Homo sapiens, UniProt O43570)
Read-out: enzyme activity
Action: inhibitor

method | endpoint | value | SMILES
stopped-flow | Ki | 1830 nM | Cc1ccc(OC(=O)c2ccc(=O)oc2)cc1
stopped-flow | Ki | 54.2 nM | Cc1cc(=O)oc2cc(OCCCCSC#N)ccc12
absorbance | IC50 | 790 nM | CS(=O)(=O)Nc1ccc(Nc2nc(-c3cc4ccccc4oc3=O)cs2)cc1Oc1ccccc1
stopped-flow | Ki | 54800 nM | COc1ccc(-n2cc(COC(=O)c3ccc(=O)oc3)nn2)cc1
absorbance | IC50 | 1880 nM | COc1ccc2oc(=O)c(-c3csc(Nc4ccc(C(=O)O)cc4)n3)cc2c1
stopped-flow | Ki | 82800 nM | CC1CCCCC1OC(=O)c1ccc(=O)oc1 (stereo not shown)
absorbance | IC50 | 2780 nM | NS(=O)(=O)c1ccc(-c2ccc(Nc3ccc(F)c(Cl)c3)cc2)cc1
stopped-flow | Ki | 234 nM | N#CSCCCCOc1ccc2c(-c3ccccc3)cc(=O)oc2c1
absorbance | IC50 | 610 nM | CS(=O)(=O)Nc1ccc(Nc2nc(-c3cc4cc(Br)ccc4oc3=O)cs2)cc1Oc1ccccc1
absorbance | IC50 | 880 nM | NS(=O)(=O)c1ccc(-c2ccc(Nc3ccncc3)cc2)cc1
